Assay results as given in ChEMBL document CHEMBL4152200, “Targeting the entrance channel of NNIBP: Discovery of diarylnicotinamide 1,4-disubstituted 1,2,3-triazoles as novel HIV-1 NNRTIs with high potency against wild-type and E138K mutant virus” (Eur J Med Chem, 2018).

Tests used:
[1] = Selectivity index, ratio of CC50 for human MT4 cells to EC50 for HIV1 harboring reverse transcriptase E138K mutant; assay type: toxicity; details: read-out: Ratio CC50/EC50
Procedure, shortened: (§1)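 SI is CC₅₀ divided by EC₅₀, both by MTT after 5 days in MT-4 cells. CC₅₀ comes from mock-infected cultures run in parallel and is the concentration reducing their viability by 50%. EC₅₀ comes from cultures infected with the given mutant strain at 100–300 CCID₅₀.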

[2] = tested on: Human immunodeficiency virus 1; assay: Resistance factor, ratio of EC50 for HIV1 harboring reverse transcriptase E138K mutant to EC50 for wild-type HIV-1 3B; assay type: functional
Procedure, shortened: (§2)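 Resistance fold is EC₅₀ against the mutant strain divided by EC₅₀ against WT IIIB. Both EC₅₀ values come from the 5-day MTT protection assay in MT-4 cells infected with 100–300 CCID₅₀ of virus.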

[3] = tested on: TZM; assay: Cytotoxicity against human TZM-bl cells by CytoTox-Glo reagent-based assay; assay type: cell-based
Procedure, shortened: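 TZM-bl cells exposed to compound at various concentrations. Cytotoxicity measured by CytoTox-Glo assay.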

[4] = tested on: Human immunodeficiency virus 1; assay: Antiviral activity against HIV1 harboring reverse transcriptase Y181C mutant infected in human MT4 cells assessed as inhibition of viral replication after 5 days by MTT assay; assay type: functional, organism-based; details: Human immunodeficiency virus 1, MT4, 120 h
[5] = tested on: Human immunodeficiency virus 1; assay: Resistance factor, ratio of EC50 for HIV1 harboring reverse transcriptase F227L/V106A mutant to EC50 for wild-type HIV-1 3B; assay type: functional; procedure, shortened: as §2
[6] = Selectivity index, ratio of CC50 for human TZM-bl cells to EC50 for wild-type HIV-1 NL4-3 infected in human TZM-bl cells; assay type: toxicity, cell-based; details: read-out: Ratio CC50/EC50
Procedure, shortened: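 SI is CC₅₀ divided by EC₅₀ in TZM-bl cells. CC₅₀ from CytoTox-Glo assay, averaged from two independent tests. EC₅₀ from single-round infection with 800 TCID₅₀ NL4-3, luciferase luminescence read at 2 days and expressed relative to virus controls.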

[7] = biological target: Human immunodeficiency virus type 1 reverse transcriptase (Human immunodeficiency virus 1, UniProt Q72547); assay: Inhibition of wild-type HIV1 reverse transcriptase assessed as decrease in digoxigenin and biotin-dUTP incorporation in to DNA using poly(A)/oligo(dT)15 as template/primer after 1 hr by ELISA
Procedure, shortened: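 Kit ELISA on wild-type HIV-1 RT with poly(A)·oligo(dT)15 as template/primer and digoxigenin- and biotin-labelled dUTP. Incorporated label detected with peroxidase-conjugated anti-digoxigenin antibody and ABTS substrate. IC₅₀ is the concentration inhibiting biotin-dUTP incorporation by 50%.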

[8] = tested on: Human immunodeficiency virus 1; assay: Antiviral activity against HIV1 harboring reverse transcriptase L100I mutant infected in human MT4 cells assessed as inhibition of viral replication after 5 days by MTT assay; assay type: functional, organism-based; details: Human immunodeficiency virus 1, MT4, 120 h
[9] = tested on: Human immunodeficiency virus 1; assay: Antiviral activity against HIV1 harboring reverse transcriptase F227L/V106A double mutant infected in human MT4 cells assessed as inhibition of viral replication after 5 days by MTT assay; assay type: functional, organism-based; details: Human immunodeficiency virus 1, MT4, 120 h
[10] = tested on: Human immunodeficiency virus 1; assay: Resistance factor, ratio of EC50 for HIV1 harboring reverse transcriptase Y181C mutant to EC50 for wild-type HIV-1 3B; assay type: functional; procedure, shortened: as §2
[11] = tested on: Human immunodeficiency virus 1; assay: Antiviral activity against HIV1 harboring reverse transcriptase E138K mutant infected in human MT4 cells assessed as inhibition of viral replication after 5 days by MTT assay; assay type: functional, organism-based; details: Human immunodeficiency virus 1, MT4, 120 h
[12] = Selectivity index, ratio of CC50 for human MT4 cells to EC50 for HIV1 harboring reverse transcriptase F227L/V106A mutant; assay type: toxicity; details: read-out: Ratio CC50/EC50; procedure, shortened: as §1
[13] = tested on: Human immunodeficiency virus 1; assay: Antiviral activity against HIV1 harboring reverse transcriptase K103N mutant infected in human MT4 cells assessed as inhibition of viral replication after 5 days by MTT assay; assay type: functional, organism-based; details: Human immunodeficiency virus 1, MT4, 120 h
[14] = Selectivity index, ratio of CC50 for human MT4 cells to EC50 for HIV1 harboring reverse transcriptase Y188L mutant; assay type: toxicity; details: read-out: Ratio CC50/EC50; procedure, shortened: as §1
[15] = tested on: Human immunodeficiency virus 1; assay: Antiviral activity against HIV-1 RES056 harboring reverse transcriptase K103N/Y181C double mutant infected in human MT4 cells assessed as inhibition of viral replication after 5 days by MTT assay; assay type: functional, organism-based; details: Human immunodeficiency virus 1, RES056, MT4, 120 h
[16] = tested on: Human immunodeficiency virus 1; assay: Antiviral activity against wild-type HIV-1 NL4-3 infected in human TZM-bl cells assessed as inhibition of viral replication after 2 days by bright Glo-luciferase reporter gene assay; assay type: functional, organism-based; details: Human immunodeficiency virus 1, NL4-3, TZM-bl, 48 h
Procedure, shortened: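 TZM-bl cells infected with 800 TCID₅₀ of NL4-3 in the presence of a range of compound concentrations; single-round infection. After 2 days medium removed, Bright-Glo added and luminescence read. EC₅₀ is the concentration giving a 50% fall in relative light units relative to virus-control wells. Mean ± SD from at least triplicate.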

[17] = Selectivity index, ratio of CC50 for human MT4 cells to EC50 for HIV1 harboring reverse transcriptase Y181C mutant; assay type: toxicity; details: read-out: Ratio CC50/EC50; procedure, shortened: as §1
[18] = tested on: MT4; assay: (§3) Cytotoxicity against human MT4 cells assessed as decrease in cell viability after 5 days by MTT assay; assay type: cell-based; details: mt4, 120 h
Procedure, shortened: (§4)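 Mock-infected MT-4 cells, exponentially growing, seeded with compound in culture medium without virus; run in parallel with the antiviral assay. Viability read spectrophotometrically by MTT reduction five days later.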

[19] = tested on: Human immunodeficiency virus 1; assay: Antiviral activity against wild-type HIV-1 3B infected in human MT4 cells assessed as inhibition of viral replication after 5 days by MTT assay; assay type: functional, organism-based; details: Human immunodeficiency virus 1, 3B, MT4, 120 h
[20] = Selectivity index, ratio of CC50 for human MT4 cells to EC50 for HIV1 harboring reverse transcriptase L100I mutant; assay type: toxicity; details: read-out: Ratio CC50/EC50; procedure, shortened: as §1
[21] = tested on: Human immunodeficiency virus 1; assay: Antiviral activity against HIV1 harboring reverse transcriptase Y188L mutant infected in human MT4 cells assessed as inhibition of viral replication after 5 days by MTT assay; assay type: functional, organism-based; details: Human immunodeficiency virus 1, MT4, 120 h
Procedure, shortened: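 MT-4 cells in exponential growth, resuspended into wells holding HIV-1 stock (IIIB, RES056 K103N/Y181C, F227L/V106A, L100I, K103N, E138K, Y181C or Y188L) at 100–300 CCID₅₀, or into mock-infected wells. Viability read by MTT reduction to formazan, measured spectrophotometrically 5 days post-infection. EC₅₀ is the concentration giving 50% protection against virus-induced cytotoxicity.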

[22] = Selectivity index, ratio of CC50 for human MT4 cells to EC50 for HIV1 harboring reverse transcriptase K103N mutant; assay type: toxicity; details: read-out: Ratio CC50/EC50; procedure, shortened: as §1
[23] = tested on: Human immunodeficiency virus 1; assay: Resistance factor, ratio of EC50 for HIV1 harboring reverse transcriptase Y188L mutant to EC50 for wild-type HIV-1 3B; assay type: functional; procedure, shortened: as §2
[24] = tested on: Human immunodeficiency virus 1; assay: Resistance factor, ratio of EC50 for HIV1 harboring reverse transcriptase L100I mutant to EC50 for wild-type HIV-1 3B; assay type: functional; procedure, shortened: as §2
[25] = tested on: Human immunodeficiency virus 1; assay: Resistance factor, ratio of EC50 for HIV1 harboring reverse transcriptase K103N mutant to EC50 for wild-type HIV-1 3B; assay type: functional; procedure, shortened: as §2
[26] = Selectivity index, ratio of CC50 for human MT4 cells to EC50 for wild-type HIV1 3B; assay type: toxicity; details: read-out: Ratio CC50/EC50
Procedure, shortened: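 Wild-type HIV-1 IIIB at 100–300 CCID50 added to MT-4 cells with compound, with mock-infected wells in parallel. MTT viability was read at day 5. […] SI = CC50/EC50.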

[27] = as §3; assay type: cell-based; details: MT4 cells; procedure, shortened: as §4

Structure (SMILES): Cc1cc(C)c(Oc2cc(Nc3ccc(C#N)cc3)ncc2C(=O)NCc2cn(CC(=O)N3CCOCC3)nn2)c(C)c1
- selectivity ratio [1]: 6800
- Ratio EC50 [2]: 1.4
- CC50 [3]: > 215 µM
- EC50 [4]: 0.24 µM
- Ratio EC50 [5]: 30.5
- selectivity ratio [6]: > 10.8
- IC50 [7]: 1.57 µM
- EC50 [8]: 6.13 µM
- EC50 [9]: 0.61 µM
- Ratio EC50 [10]: 12
- EC50 [11]: 0.027 µM
- selectivity ratio [12]: 297
- EC50 [13]: 0.38 µM
- selectivity ratio [14]: 25
- EC50 [15]: 15.7 µM
- EC50 [16]: 0.02 µM
- selectivity ratio [17]: 761
- CC50 [18]: 181 µM
- EC50 [19]: 0.02 µM
- selectivity ratio [20]: 30
- EC50 [21]: 7.16 µM
- selectivity ratio [22]: 473
- Ratio EC50 [23]: 358
- Ratio EC50 [24]: 306.5
- Ratio EC50 [25]: 19

Structure (SMILES): Cc1cc(C)c(Oc2cc(Nc3ccc(C#N)cc3)ncc2C(=O)NCc2cn(CC(=O)N3CCCC3)nn2)c(C)c1
- selectivity ratio [1]: 4190
- Ratio EC50 [2]: 0.7
- CC50 [3]: > 221 µM
- EC50 [4]: 0.085 µM
- Ratio EC50 [5]: 12
- selectivity ratio [6]: > 9.2
- IC50 [7]: 2.7 µM
- EC50 [8]: 0.96 µM
- EC50 [9]: 0.24 µM
- Ratio EC50 [10]: 4.3
- EC50 [11]: 0.014 µM
- selectivity ratio [12]: 245
- EC50 [13]: 0.27 µM
- selectivity ratio [14]: 39
- EC50 [15]: 1.43 µM
- EC50 [16]: 0.024 µM
- selectivity ratio [17]: 686
- CC50 [18]: 58.1 µM
- EC50 [19]: 0.02 µM
- selectivity ratio [20]: 60
- EC50 [21]: 1.48 µM
- selectivity ratio [22]: 214
- Ratio EC50 [23]: 74
- selectivity ratio [26]: 2900
- Ratio EC50 [24]: 48
- Ratio EC50 [25]: 13.5

Structure (SMILES): O=C1Nc2ccc(Cl)cc2[C@@](C#CC2CC2)(C(F)(F)F)O1 [EFAVIRENZ]
- CC50 at 120 h [27]: > 6.34 µM

Structure (SMILES): Cc1ccnc2c1NC(=O)c1cccnc1N2C1CC1 [NEVIRAPINE]
- EC50 [15]: > 15 µM
- CC50 at 120 h [27]: > 15 µM
- EC50 [19]: 0.26 µM
